Sampled rows, rich in hits. Any-hit rate of the full collection: about 1.1%.
Arr AP2 block – human beta-arrestin and AP2 interaction inhibition; hit rate 0.31% among 340,000; inhibition, % at 10 µM; FITC-arrestin peptide / GST-AP2 beads, flow cytometry; AP2 beta2 appendage carries R879A mutation; AID 504490;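 active = inhibition above a set limit, near 3 SD of compounds lacking own fluorescence, cut at about 54% in these data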;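 also: plate controls were DMSO wells for no effect and 5 µM unlabelled arrestin peptide for full effect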
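test system = AP2 appendage R879A on GSH beads | buffer or medium = PBS plus Tween 20 (0.05%) and BSA (0.1%) | incubation = 12 min plus 1 h, RT | detection = bead flow cytometry, FITC channel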
FAS TE block – inhibitors of human fatty acid synthase thioesterase domain; P49327; recombinant FAS-TE, OMFH fluorogenic substrate, fluorescence endpoint; inhibition, % at 15 µM; hit rate 0.67% among 360,000; AID 602261;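 active = compounds whose normalised, plate-corrected inhibition of enzyme fluorescence in the single-dose primary screen is 50% or more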;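 also: 0% = DMSO with enzyme and 100% = substrate without enzyme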
SENP1 FRET inh – SENP1 (human) catalytic domain inhibition; recombinant SENP1 catalytic domain, CyPet-SUMO1-YPet FRET cleavage; Q9P0U3; hit rate 0.21% among 360,000; AID 624204; inhibition, % at 10 µM;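 active = inhibition at least 30% at 10 µM, raw YFP signal under a set limit, fluorescence ratio 0.5 to 1.5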;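 also: 0% = enzyme with DMSO and 100% = no enzyme wells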
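System: Recombinant human SENP1 catalytic domain, His6-tagged | Incubation: Enzyme reaction for 50 min at room temperature, dark | Medium: Tris pH 8 with BME, BSA, NP40 and catalase | Also added: 25 nM SUMO1 FRET substrate | Compound: 10 µM single point, 0.5% DMSO | Measured by: FRET fluorescence in CFP and YFP emission channels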
GASC-1 inh – blocks human GASC-1 demethylase activity. Q9H3R0. GST-JMJD2C(1-420) H3K9me3 demethylation, DELFIA europium. inhibition, % at 2.35 µM. hit rate 0.069% among 330,000. AID 2099;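 active = more than half of a compound's replicate wells show inhibition beyond 50%, single wells judged on their own value; inconclusive = some, but no more than half, of replicates pass 50% inhibition; inactive = no replicate passes 50% inhibition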;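 also: signal counts dimethyl H3K9 product captured on neutravidin plate; 0% = median of DMSO wells and 100% = 0.3 times that DMSO median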
Target sequence (Q9H3R0 1-420 limits assumed): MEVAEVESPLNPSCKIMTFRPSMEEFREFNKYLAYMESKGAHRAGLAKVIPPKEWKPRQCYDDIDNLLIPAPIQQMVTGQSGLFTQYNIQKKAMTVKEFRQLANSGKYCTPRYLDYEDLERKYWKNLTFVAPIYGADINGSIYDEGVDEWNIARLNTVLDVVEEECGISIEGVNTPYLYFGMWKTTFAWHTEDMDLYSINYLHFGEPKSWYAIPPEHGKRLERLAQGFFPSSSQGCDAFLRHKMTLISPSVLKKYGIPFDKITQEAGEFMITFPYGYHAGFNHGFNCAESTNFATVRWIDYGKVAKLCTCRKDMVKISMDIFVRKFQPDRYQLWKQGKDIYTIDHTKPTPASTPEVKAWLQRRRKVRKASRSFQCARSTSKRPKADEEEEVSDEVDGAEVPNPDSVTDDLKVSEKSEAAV
Active calls of the source: *; ? = inconclusive; nt = not tested or not shown.

SMILES	Arr AP2 block	FAS TE block	SENP1 FRET inh	GASC-1 inh
Cc1cccc2cc(C#N)c(SCCN3CCCCC3)nc12	nt	nt	nt	102.3*
Cc1nc2ccc([N+](=O)[O-])cc2c(=O)n1Cc1cccc(Br)c1	-2.9	45.8	-0.2	-7.1
O=C1OCCN1C(=O)[C@H]1[C@H](c2ccccc2)C(c2ccccc2)=NN1c1ccccc1	7.0	25.5	-43.8	nt
COc1c(/C=N/Nc2ccc(C(=O)O)cc2)c(CCN(C)C(C)=O)cc2c1OCO2	3.0	-3.2	0.0	3.6
CC[C@]12c3[nH]c4ccccc4c3CCN1C(=O)C(CC(=O)NCCCOC)C[C@@H]2C(=O)N1CCN(C(=O)C2CC2)CC1 (stereo not given in full)	2.7	-3.8	1.3	52.7*
COC(=O)C1CN(S(=O)(=O)c2cc(OC)ccc2OC)CCS1 (stereo not given)	36.9	-0.4	-0.3	6.8
CCN1C(=O)/C(=C/N2CCc3ccccc32)SC1=S	70.2*	-49.9	-22.8	-0.5
COC(=O)C1=C(C)N(CCc2cc(OC)c(OC)c(OC)c2)C(=O)N[C@H]1c1cccs1	nt	nt	nt	56.1*
Cc1cccc(/C=N/NC(=O)Cn2nc(C)cc2C)n1	6.9	-8.8	-72.2	-2.2
Cc1ccc(C(=O)N2CCC(C)CC2)cc1S(=O)(=O)N1CCCCC1	22.0	-1.8	0.6	5.7
Cc1cccc(CN2CCC(Oc3ccc(C(=O)N4CCCC4)cc3)CC2)n1	8.3	-7.0	-2.8	65.7*
CCOc1ccccc1NS(=O)(=O)c1ccc(-n2cccn2)cc1	-15.2	5.3	1.0	-1.6
CC1=C(C(=O)c2ccccc2)C(c2ccc(N3CCOCC3)cc2)NC(=O)N1 (stereo not given)	3.8	-7.7	74.0*	-16.7
C[C@@H](NC(=O)Cn1cnc2c(OCc3ccccc3)ncnc21)c1cccc2ccccc12	4.5	5.3	1.8	58.7*
O=C(O)c1cc(O)c2c(c1)[C@@H]([C@H]1c3cc(C(=O)O)cc(O)c3C(=O)c3c(O[C@@H]4O[C@H](CO)[C@@H](O)[C@H](O)[C@H]4O)cccc31)c1cccc(O[C@@H]3O[C@H](CO)[C@@H](O)[C@H](O)[C@H]3O)c1C2=O	nt	nt	nt	91.3*
O=C(Nc1cccc(NC(=O)c2cccs2)c1)c1ccc(Br)cc1	40.9	2.6	0.3	4.5
COC(=O)[C@]1(CC(C)C)N[C@H](c2ccc(-c3ccc(Cl)c(Cl)c3)cc2)[C@@H]2C(=O)N(C)C(=O)[C@@H]21	-5.6	60.6*	-0.4	?
CC(=O)C(Sc1nc(N2CCOCC2)nc(N2CCOCC2)n1)C(=O)Nc1ccccc1 (stereo not given)	-2.7	1.9	1.6	69.8*
Nc1nnnn1/N=C/c1cc(Cl)cc(Cl)c1OCc1ccc(Cl)cc1Cl	2.2	-8.0	53.4*	-8.8
COc1ccc(C(C)(NC(C)=O)c2nc(-c3cccc(C(=O)O)c3)cs2)cc1 (stereo not given)	nt	-1.3	3.2	nt
Cc1ccc([C@H]2C[C@H](n3cc(COC(=O)c4ccccc4)nn3)[C@@H](O)CN2CC2CCCCC2)cc1	nt	12.6	-0.5	nt
O=c1cc(-c2ccc(O)c(O)c2)oc2c(C3O[C@H](CO)[C@@H](O)[C@H](O)[C@H]3O)c(O)cc(O)c12 (stereo not given in full)	7.1	-14.3	18.3	64.0*
CC(C)(C)NC(=O)C[C@H]1C[C@H](C(=O)N2CCOCC2)[C@@]2(CCC3CCCC3)c3[nH]c4ccc(Cl)cc4c3CCN2C1=O	-3.3	89.3*	0.2	nt
O=C(CCS(=O)(=O)c1ccc(Br)s1)NCc1cccs1	-5.0	-4.1	0.2	5.4
Cc1cc(SCC(=O)NCC2CCCO2)nc2ccccc12 (stereo not given)	-1.1	-85.2	57.2*	5.8
COc1ccc(/C=C2\Sc3ccc(C(=O)N4CCCC4)cc3N(C)C2=O)cc1OC	5.5	2.2	-1.3	52.7*
Cc1ccc(C2CC(c3cccs3)=NN2C(=O)CSc2nc(=O)n3ccc(C)cc3n2)cc1 (stereo not given)	6.2	45.8	-27.2	3.0
COc1ccc2c(c1)[C@H]1[C@H](CO2)[C@H](c2ccccc2)[C@]2(C)C(=O)Nc3ccc(C)cc3C(=O)N12	32.5	44.1	-1.4	nt
CCCCNC(=O)C[C@@H]1C[C@@]2(C(=O)OCC)CCCC=C2N(Cc2ccco2)C1=O	nt	-6.4	-0.8	nt
CCc1ccc(C(=O)Nc2nc(C)cs2)s1	8.2	-4.3	-0.3	-17.5

Compound activity deposited in PubChem by several laboratories.
